Measurements: ChEMBL document CHEMBL1671746, “TelA contributes to the innate resistance of Listeria monocytogenes to nisin and other cell wall-acting antibiotics” (2010)
Values after ≈ are worked out from the molar mass of the structure shown. Bridge positions count the residues as written; N and C are the ends. Square brackets hold non-standard residues; d marks the D form. Peptide text beside a SMILES is read from it. * marks the point of attachment. Ileψ(thiazoline)Cys = CC[C@H](C)[C@H](N)C1=N[C@H](C(=O)*)CS1; dOrn = NCCC[C@@H](N)C(=O)O

Legend:
Type in all cases: functional
Listeria monocytogenes [1] = assay: Antibacterial activity against 10^7 CFU/ml wild-type Listeria monocytogenes EGD-e Serovar 1/2a […] after 16 hrs by disk diffusion assay; conditions: read-out: IZ
Method in brief: (§1)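 Stationary-phase (16 h) cultures were diluted to 10^7 CFU/ml and swabbed onto TSA-YE. 6-mm disks carrying a single antibiotic were laid on the agar. Zones of inhibition were measured after overnight (16 h) growth.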

Listeria monocytogenes [2] = assay: Antibacterial activity against 10^7 CFU/ml telA-deficient Listeria monocytogenes EGD-e Serovar 1/2a at 10 ug after 16 hrs by disk diffusion assay; conditions: read-out: IZ; method in brief: as §1
Listeria monocytogenes [3] = assay: Antibacterial activity against 10^5 CFU/ml wild-type Listeria monocytogenes EGD-e Serovar 1/2a after 16 hrs by two fold serial dilution method
Method in brief: (§2)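 Broth microdilution in TSB-YE: 2-fold serial dilutions of antimicrobial mixed 1:1 with target cells at 10^5 CFU/ml. Incubated 20 h for HPLC-purified nisin A, 16 h for other antimicrobials. MIC is the lowest concentration giving no visible growth. For nisin and gallidermin, the μg/ml value is converted from a μM value.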

Listeria monocytogenes [4] = assay: Antibacterial activity against 10^5 CFU/ml telA-deficient Listeria monocytogenes EGD-e Serovar 1/2a after 16 hrs by two fold serial dilution method; method in brief: as §2
Listeria monocytogenes [5] = assay: Ratio of MIC wild-type Listeria monocytogenes EGD-e Serovar 1/2a to MIC for telA-deficient Listeria monocytogenes EGD-e Serovar 1/2a
Method in brief: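 Both MICs come from the TSB-YE 2-fold broth microdilution (10^5 CFU/ml; 20 h for purified nisin A, 16 h for others). The ratio compares the parent EGDe MIC with the ΔtelA MIC.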

Listeria monocytogenes [6] = assay: Antibacterial activity against 10^7 CFU/ml wild-type Listeria monocytogenes EGD-e Serovar 1/2a at 30 ug after 16 hrs by disk diffusion assay; conditions: read-out: IZ; method in brief: as §1
Listeria monocytogenes [7] = assay: Antibacterial activity against 10^7 CFU/ml telA-deficient Listeria monocytogenes EGD-e Serovar 1/2a at 30 ug after 16 hrs by disk diffusion assay; conditions: read-out: IZ; method in brief: as §1
Listeria monocytogenes [8] = assay: Antibacterial activity against 10^7 CFU/ml wild-type Listeria monocytogenes EGD-e Serovar 1/2a at 5 ug after 16 hrs by disk diffusion assay; conditions: read-out: IZ; method in brief: as §1
Listeria monocytogenes [9] = assay: Antibacterial activity against 10^7 CFU/ml telA-deficient Listeria monocytogenes EGD-e Serovar 1/2a at 5 ug after 16 hrs by disk diffusion assay; conditions: read-out: IZ; method in brief: as §1
Listeria monocytogenes [10] = assay: Antibacterial activity against 10^7 CFU/ml wild-type Listeria monocytogenes EGD-e Serovar 1/2a at 1 ug after 16 hrs by disk diffusion assay; conditions: read-out: IZ
Method in brief: (§3)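 Stationary-phase (16 h) cultures diluted to 10^7 CFU/ml and swabbed onto TSA-YE agar. Six-millimetre disks infused with antibiotic placed on plates. Inhibition zones measured after overnight (16 h) growth. Strains grown at 37°C in tryptic soy broth with yeast extract.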

Listeria monocytogenes [11] = assay: Antibacterial activity against 10^7 CFU/ml telA-deficient Listeria monocytogenes EGD-e Serovar 1/2a […] after 16 hrs by disk diffusion assay; conditions: read-out: IZ; method in brief: as §3

CC[C@H](C)[C@H](N)C1=N[C@H](C(=O)N[C@@H](CC(C)C)C(=O)N[C@H](CCC(=O)O)C(=O)N[C@H](C(=O)N[C@H]2CCCCNC(=O)[C@H](CC(N)=O)NC(=O)[C@@H](CC(=O)O)NC(=O)[C@H](Cc3cnc[nH]3)NC(=O)[C@@H](Cc3ccccc3)NC(=O)[C@H]([C@@H](C)CC)NC(=O)[C@@H](CCCN)NC2=O)[C@@H](C)CC)CS1 [BACITRACIN] ({Ileψ(thiazoline)Cys}-L[dE]IK[dOrn]I[dF]H[dD]N; lactam 4-C)
zone of inhibition at 10 µg/disc (Listeria monocytogenes [1]): 12.5 mm | zone of inhibition at 10 µg/disc (Listeria monocytogenes [2]): 15.1 mm | MIC (Listeria monocytogenes [3]): 256 µg/mL (≈ 180 µM) | MIC (Listeria monocytogenes [4]): 128 µg/mL (≈ 90 µM) | fold change (FC) (Listeria monocytogenes [5]): 2

CO/N=C(\C(=O)N[C@@H]1C(=O)N2C(C(=O)O)=C(COC(C)=O)CS[C@H]12)c1csc(N)n1 [CEFOTAXIME]
zone of inhibition at 30 µg/disc (Listeria monocytogenes [6]): 21.3 mm | zone of inhibition at 30 µg/disc (Listeria monocytogenes [7]): 23.7 mm | MIC (Listeria monocytogenes [3]): 2 µg/mL (≈ 4.39 µM) | MIC (Listeria monocytogenes [4]): 1 µg/mL (≈ 2.2 µM) | fold change (FC) (Listeria monocytogenes [5]): 2

CO/N=C(\C(=O)N[C@@H]1C(=O)N2C(C(=O)O)=C(COC(N)=O)CS[C@H]12)c1ccco1 [CEFUROXIME]
zone of inhibition at 30 µg/disc (Listeria monocytogenes [6]): 21.1 mm | zone of inhibition at 30 µg/disc (Listeria monocytogenes [7]): 24.4 mm | MIC (Listeria monocytogenes [3]): 2.87 µg/mL (≈ 6.76 µM) | MIC (Listeria monocytogenes [4]): 1.44 µg/mL (≈ 3.39 µM) | fold change (FC) (Listeria monocytogenes [5]): 2

C/C=C(/NC(=O)[C@H](CCCCN)NC(=O)[C@H](C)NC(=O)[C@H]1CS[C@@H](C)[C@@H](NC(=O)[C@H]2CSC[C@@H](NC(=O)[C@H](C)NC(=O)[C@@H](N)[C@@H](C)CC)C(=O)N[C@@H](CCCCN)C(=O)N[C@@H](Cc3ccccc3)C(=O)N[C@@H](CC(C)C)C(=O)N2)C(=O)N2CCC[C@H]2C(=O)NCC(=O)N1)C(=O)NCC(=O)N[C@@H]1CSC[C@H]2NC(=O)[C@H](Cc3ccc(O)cc3)NC(=O)[C@@H](CS/C=C/NC2=O)NC(=O)[C@H](CC(N)=O)NC(=O)[C@H](Cc2ccccc2)NC1=O [GALLIDERMIN]
MIC (Listeria monocytogenes [3]): 1.97 µg/mL (≈ 0.91 µM) | MIC (Listeria monocytogenes [4]): 0.246 µg/mL (≈ 0.114 µM) | fold change (FC) (Listeria monocytogenes [5]): 8

COc1cccc(OC)c1C(=O)N[C@@H]1C(=O)N2[C@@H]1SC(C)(C)[C@@H]2C(=O)O [METHICILLIN]
zone of inhibition at 5 µg/disc (Listeria monocytogenes [8]): 25.6 mm | zone of inhibition at 5 µg/disc (Listeria monocytogenes [9]): 26.7 mm

Cc1onc(-c2ccccc2)c1C(=O)N[C@@H]1C(=O)N2[C@@H]1SC(C)(C)[C@@H]2C(=O)O [OXACILLIN]
zone of inhibition at 1 µg/disc (Listeria monocytogenes [10]): 10.7 mm | zone of inhibition at 1 µg/disc (Listeria monocytogenes [11]): 12.3 mm
